Measured values: the RNAGym collection of RNA variant scans (doi:10.1126/science.aae0568)
Fewer inactive variants are shown than the library holds.

B1: tRNA (parent)
chain: GUUCCGUUGGCGUAAUGGUAACGCGUCUCCCUCCUAAGGAGAAGACUGCGGGUUCGAGUCCCGUACGGAACG

Variants of: B1
Assay: yeast fitness relative to wild type (ratio to wild type); higher = fitter; tRNA-Arg(CCU), competitive growth, 37 C, YPD
Outline: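 Changes in genotype frequencies gave Darwinian fitness relative to wild type. Frequencies were read by 100-nucleotide paired-end sequencing of gene amplicons before and after pooled Saccharomyces cerevisiae strains, carrying tRNA-Arg(CCU) gene variants at the native locus, were competed in YPD at 37°C for 24 hours in six replicates. A genotype was kept only with ≥ 100 starting reads, and estimates < 0.5 were set to 0.5.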

Variant | yeast fitness
C11A C22U G44C C60U A69G | 0.597
A14G A40U | 0.904
C11A A21C U26G A69C | ≤ 0.5
A21C G38C G63C A70U | ≤ 0.5
G9A G52A G56U | ≤ 0.5
C11U G17A A57G | ≤ 0.5
C34U C60G | 0.716
U35C U47A C49U | 0.603
U3G U7C A40U | 0.502
C29G U53A | 0.523
U32A C46A | 0.683
G23A C29U C30A | 0.565
G38C U47C | 0.757
G18C U19G A45C | 0.73
C29G C55U | ≤ 0.5
C11G A15C C34U U47C G48A C55U | ≤ 0.5
G10C A36G | 0.663
C4U G44A | 1.05
C5G C31A G67C | 0.62
A14C G58A C61A C62G | ≤ 0.5
U13A U16C C34A | ≤ 0.5

Variant | yeast fitness
C24U A45U C55U | 0.569
U2A C60G A70C | 0.532
A15U G23A A40C A57G C61U A65C | 0.629
U3C A14G C34G A43C | ≤ 0.5
C11U C27G G48C C49G | ≤ 0.5
U2A C24G G25A C61G G67C G68A | ≤ 0.5
C24G C31U G48A C49U | 0.785
U7A U8G G51A A69C | ≤ 0.5
C11A C24U | 0.61
U2A C4U G25C C49U C61U | 0.581
C24A G52C A57C | 0.561
G23C C24A A57G G68A | ≤ 0.5
C22A C29U A69U | 0.592
U2G C33U A36U A43C | 0.688
C5G C11U A42G C49U C66U G67A | ≤ 0.5
C24G C49U A57U | ≤ 0.5
U13A G41A A42C G50C A70G | ≤ 0.5
U3C G48A U54A | 0.534
G6C C46G U54C | ≤ 0.5
C34A A36C C46A | ≤ 0.5
A37U G52C | ≤ 0.5

Variant | yeast fitness
C5A A42U G58A | 0.614
A15U C27A | 0.593
C24G C30U C49G | 0.664
U2C C62U | 0.882
C5U A15C U32A G52C C62G U64C | ≤ 0.5
C4G U26C C46U | 0.702
C11U C30G A40U U54A | ≤ 0.5
A36U C49G U54A A57C G68A | ≤ 0.5
U8A A15C G18C | 0.575
G6C G17A A36G C60U G63C | ≤ 0.5
U13C A57C | 0.67
C24U G41C C49A | 0.778
U2A A20G C31A A43U C61A | ≤ 0.5
G9C G12A | 0.629
C27U C33U A36U G63C | 0.541
C5U A21U C30G C60G A70C | ≤ 0.5
G6A G25A A69U | 0.68
U7G G23C C24A C30G A36U C61U A65U | ≤ 0.5
C4G A15U C34G A36C | ≤ 0.5
C11G G18C A69U | ≤ 0.5
C5U A21U C33U G50A U59C | ≤ 0.5

Variant | yeast fitness
C5U C30U C49G | 0.62
U7G A42U U53A | ≤ 0.5
C27G A36U C46U G67A | 0.54
U28A C34U U47C C60U | ≤ 0.5
G6A G39C A45G | ≤ 0.5
C34G A43C G50C | ≤ 0.5
G18A G25C | 0.746
C30U A37G A70C | 0.59
G6A C24U G48C | 0.618
C4A A21C C22U G50C A70U | 0.73
U7A C60G A69G | 0.588
U7A U32C A65G | 0.558
C5U C22G C66G | 0.547
C4U A20G A45U C61U C62G | 0.53
A21G C31U G52C G68A | ≤ 0.5
C11G C34G A37U | ≤ 0.5
C4G C55G G63A | 0.558
C27G G39C C61U | 0.577
C5A A21G C24U A45U A57U | 0.603
C11U A21U G41A C61A | ≤ 0.5
